Tests used:
[1] = tested on: A549; assay: Growth inhibition of human A549 cells; format: functional
[2] = tested on: IGROV-1; assay: Growth inhibition of human IGROV1 cells; format: functional
[3] = tested on: DMS-273; assay: Growth inhibition of human DMS273 cells; format: functional
[4] = tested on: NCI-H226; assay: Growth inhibition of human NCI-H226 cells; format: functional
[5] = tested on: ACHN; assay: Growth inhibition of human ACHN cells; format: functional
[6] = tested on: SN12C; assay: Growth inhibition of human SN12C cells; format: functional
How it was run: (§1)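 Tested at the NCI in its human disease-oriented in vitro screen of 60 tumour cell lines, following the Monks et al. methods. Activity is expressed as GI50, given as log molar values.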

[7] = tested on: HCT-116; assay: Growth inhibition of human HCT116 cells; format: functional
[8] = tested on: U-251; assay: Growth inhibition of human U251 cells; format: functional; how it was run: as §1
[9] = tested on: SF-539; assay: Growth inhibition of human SF539 cells; format: functional; how it was run: as §1
[10] = tested on: SW-620; assay: Growth inhibition of human SW620 cells; format: functional; how it was run: as §1
[11] = tested on: SR; assay: Growth inhibition of human SR cells; format: functional; how it was run: as §1
[12] = tested on: SK-MEL-2; assay: Growth inhibition of human SK-MEL-2 cells; format: functional; how it was run: as §1
[13] = tested on: RXF 393; assay: Growth inhibition of human […] cells; format: functional
[14] = Growth inhibition of human RPMI8266 cells; format: functional
[15] = tested on: HT-29; assay: Growth inhibition of human HT29 cells; format: functional
[16] = tested on: CCRF-CEM; assay: Growth inhibition of human CCRF-CEM cells; format: functional
[17] = tested on: NCI-H322M; assay: Growth inhibition of human NCI-H322M cells; format: functional
[18] = tested on: SNB-19; assay: Growth inhibition of human SNB19 cells; format: functional; how it was run: as §1
[19] = tested on: HCC 2998; assay: Growth inhibition of human HCC2998 cells; format: functional
[20] = tested on: Malme-3M; assay: Growth inhibition of human MALME-3M cells; format: functional
[21] = tested on: KM12; assay: Growth inhibition of human KM12 cells; format: functional
[22] = tested on: HOP-92; assay: Growth inhibition of human HOP92 cells; format: functional
[23] = Growth inhibition of human OVACR4 cells; format: functional
[24] = tested on: SK-MEL-5; assay: Growth inhibition of human SK-MEL-5 cells; format: functional; how it was run: as §1
[25] = Growth inhibition of human HL60(TB) cells; format: functional, HL-60(TB); settings: HL-60
[26] = tested on: KM-20L2; assay: Growth inhibition of human KM20L2 cells; format: functional
[27] = tested on: LOX IMVI; assay: Growth inhibition of human LOX IMVI cells; format: functional
[28] = tested on: NCI-H522; assay: Growth inhibition of human NCI-H522 cells; format: functional
[29] = tested on: HCT-15; assay: Growth inhibition of human HCT15 cells; format: functional
[30] = tested on: SK-MEL-28; assay: Growth inhibition of human SK-MEL-28 cells; format: functional; how it was run: as §1
[31] = tested on: DLD-1; assay: Growth inhibition of human DLD1 cells; format: functional
[32] = tested on: NCI-H460; assay: Growth inhibition of human NCI-H460 cells; format: functional
[33] = tested on: K562; assay: Growth inhibition of human K562 cells; format: functional
[34] = tested on: XF498; assay: Growth inhibition of human XF498 cells; format: functional; how it was run: as §1
[35] = tested on: UO-31; assay: Growth inhibition of human UO31 cells; format: functional; how it was run: as §1
[36] = tested on: SNB-75; assay: Growth inhibition of human SNB75 cells; format: functional; how it was run: as §1
[37] = tested on: TK-10; assay: Growth inhibition of human TK10 cells; format: functional; how it was run: as §1
[38] = tested on: COLO 205; assay: Growth inhibition of human COLO205 cells; format: functional
[39] = tested on: SF-268; assay: Growth inhibition of human SF268 cells; format: functional; how it was run: as §1
[40] = Growth inhibition of human OVACR5 cells; format: functional
[41] = tested on: M14; assay: Growth inhibition of human M14 cells; format: functional
[42] = tested on: HOP-62; assay: Growth inhibition of human HOP62 cells; format: functional
[43] = tested on: SK-OV-3; assay: Growth inhibition of human SK-OV-3 cells; format: functional; how it was run: as §1
[44] = tested on: MOLT-4; assay: Growth inhibition of human MOLT4 cells; format: functional
[45] = tested on: UACC-62; assay: Growth inhibition of human UACC62 cells; format: functional; how it was run: as §1
[46] = Growth inhibition of human LXFL529 cells; format: functional; settings: LXFL 529
[47] = Growth inhibition of human DMS144 cells; format: functional
[48] = Growth inhibition of human […] cells; format: functional
[49] = Growth inhibition of human OVACR8 cells; format: functional
[50] = tested on: M19-MEL; assay: Growth inhibition of human M19-MEL cells; format: functional
[51] = tested on: 786-0; assay: Growth inhibition of human 786-0 cells; format: functional
[52] = tested on: MDA-MB-435; assay: Growth inhibition of human MDA-MB-435 cells; format: functional
[53] = tested on: NCI-H23; assay: Growth inhibition of human NCI-H23 cells; format: functional
[54] = tested on: BT-549; assay: Growth inhibition of human BT549 cells; format: functional
[55] = tested on: MCF7; assay: Growth inhibition of human MCF7 cells; format: functional
[56] = tested on: SF-295; assay: Growth inhibition of human SF295 cells; format: functional; how it was run: as §1
[57] = tested on: T47D; assay: Growth inhibition of human T47D cells; format: functional; how it was run: as §1
[58] = tested on: PC-3; assay: Growth inhibition of human PC3 cells; format: functional
[59] = tested on: UACC-257; assay: Growth inhibition of human UACC257 cells; format: functional; how it was run: as §1
[60] = tested on: Hs-578T; assay: Growth inhibition of human HS578T cells; format: functional
[61] = Growth inhibition of human MCF7/ADR-RES cells; format: functional; settings: NCI/ADR-RES
[62] = tested on: MDA-MB-231; assay: Growth inhibition of human MDA-MB-231 cells; format: functional
[63] = tested on: MDA-N; assay: Growth inhibition of human MDA-N cells; format: functional
[64] = tested on: A498; assay: Growth inhibition of human A498 cells; format: functional
[65] = tested on: DU-145; assay: Growth inhibition of human DU145 cells; format: functional

Question: Which GI50 [1] does the source give for Cc1cc2c(cc1O)[nH]c1cc3c(cc12)C=CC(C)(C)O3 here?
Answer: 6.46 µM

Question: And the GI50 [2]?
Answer: 22.9 µM

Question: What about the GI50 [3] of the same compound?
Answer: 5.01 µM

Question: What about the GI50 [4] of the same compound?
Answer: 19.1 µM

Question: What about the GI50 [5] of the same compound?
Answer: 9.33 µM

Question: And the GI50 [6]?
Answer: 6.31 µM

Question: What about the GI50 [7] of the same compound?
Answer: 12.9 µM

Question: What about the GI50 [8] of the same compound?
Answer: 6.03 µM

Question: What about the GI50 [9] of the same compound?
Answer: 4.07 µM

Question: And the GI50 [10]?
Answer: 7.59 µM

Question: And the GI50 [11]?
Answer: 6.46 µM

Question: What about the GI50 [12] of the same compound?
Answer: 25.1 µM

Question: What about the GI50 [13] of the same compound?
Answer: 4.9 µM

Question: And the GI50 [14]?
Answer: 9.12 µM

Question: And the GI50 [15]?
Answer: 11.7 µM

Question: And the GI50 [16]?
Answer: 20 µM

Question: What about the GI50 [17] of the same compound?
Answer: 13.2 µM

Question: And the GI50 [18]?
Answer: 25.1 µM

Question: What about the GI50 [19] of the same compound?
Answer: 6.76 µM

Question: What about the GI50 [20] of the same compound?
Answer: 10 µM

Question: And the GI50 [21]?
Answer: 5.25 µM

Question: What about the GI50 [22] of the same compound?
Answer: 9.77 µM

Question: What about the GI50 [23] of the same compound?
Answer: 10.5 µM

Question: What about the GI50 [24] of the same compound?
Answer: 17.4 µM

Question: What about the GI50 [25] of the same compound?
Answer: 6.92 µM

Question: And the GI50 [26]?
Answer: 9.33 µM

Question: What about the GI50 [27] of the same compound?
Answer: 3.98 µM

Question: What about the GI50 [28] of the same compound?
Answer: 8.32 µM

Question: What about the GI50 [29] of the same compound?
Answer: 8.71 µM

Question: What about the GI50 [30] of the same compound?
Answer: 14.5 µM

Question: What about the GI50 [31] of the same compound?
Answer: 12.9 µM

Question: And the GI50 [32]?
Answer: 5.37 µM

Question: And the GI50 [33]?
Answer: 25.1 µM

Question: And the GI50 [34]?
Answer: 25.1 µM

Question: And the GI50 [35]?
Answer: 11.5 µM

Question: And the GI50 [36]?
Answer: 11.2 µM

Question: And the GI50 [37]?
Answer: 25.1 µM

Question: What about the GI50 [38] of the same compound?
Answer: 25.1 µM

Question: What about the GI50 [39] of the same compound?
Answer: 6.76 µM

Question: And the GI50 [40]?
Answer: 17.8 µM

Question: What about the GI50 [41] of the same compound?
Answer: 6.03 µM

Question: What about the GI50 [42] of the same compound?
Answer: 7.94 µM

Question: What about the GI50 [43] of the same compound?
Answer: 25.1 µM

Question: What about the GI50 [44] of the same compound?
Answer: 0.00324 µM

Question: What about the GI50 [45] of the same compound?
Answer: 6.76 µM

Question: And the GI50 [46]?
Answer: 9.33 µM

Question: What about the GI50 [47] of the same compound?
Answer: 10.7 µM

Question: What about the GI50 [48] of the same compound?
Answer: 7.24 µM

Question: What about the GI50 [49] of the same compound?
Answer: 4.57 µM

Question: What about the GI50 [50] of the same compound?
Answer: 19.5 µM

Question: Which results are given for C=C(C)C(O)CCC1(C)C=Cc2c(c(C)cc3c2[nH]c2ccccc23)O1 (stereo not drawn)?
Answer: GI50 [1]: 5.01 µM; GI50 [2]: 8.32 µM; GI50 [4]: 6.31 µM; GI50 [5]: 4.47 µM; GI50 [6]: 9.55 µM; GI50 [7]: 9.77 µM; GI50 [8]: 5.37 µM; GI50 [9]: 3.63 µM; GI50 [10]: 5.13 µM; GI50 [11]: 4.47 µM; GI50 [12]: 2.09 µM; GI50 [51]: 3.89 µM; GI50 [52]: 8.32 µM; GI50 [13]: 2.75 µM; GI50 [14]: 2.95 µM; GI50 [15]: 1.7 µM; LC50 [15]: 6.17 µM; GI50 [16]: 4.17 µM; GI50 [53]: 10.7 µM; GI50 [54]: 12.9 µM; GI50 [55]: 12.3 µM; GI50 [17]: 7.94 µM; GI50 [18]: 11.5 µM; GI50 [19]: 2.19 µM; GI50 [20]: 11.2 µM; GI50 [21]: 2 µM; CC50 ([21]; read-out: pLC50 (the source's name) (converted)): 9.33 µM; GI50 [22]: 10.2 µM; GI50 [56]: 4.37 µM; GI50 [57]: 7.76 µM; GI50 [23]: 16.6 µM; GI50 [24]: 10 µM; GI50 [58]: 6.61 µM; GI50 [25]: 4.27 µM; GI50 [27]: 3.09 µM; GI50 [28]: 3.31 µM; GI50 [29]: 1.95 µM; GI50 [32]: 2.34 µM; GI50 [33]: 2.75 µM; GI50 [35]: 12 µM; GI50 [36]: 3.31 µM; GI50 [59]: 8.13 µM; GI50 [60]: 3.16 µM; GI50 [37]: 14.1 µM; GI50 [61]: 8.91 µM; GI50 [38]: 2.45 µM; GI50 [62]: 3.47 µM; GI50 [39]: 5.62 µM; GI50 [40]: 2.09 µM; GI50 [41]: 6.61 µM; GI50 [42]: 2.45 µM; GI50 [43]: 11 µM; GI50 [44]: 3.47 µM; GI50 [48]: 10.2 µM; GI50 [49]: 10.7 µM; GI50 [63]: 3.55 µM; GI50 [64]: 13.5 µM; GI50 [65]: 12.6 µM
